Experimental data published in ChEMBL document CHEMBL1125201, “C-glycosidic analogues of lipid A and lipid X: synthesis and biological activities” (J Med Chem, 1991).

Key:
Mus musculus = experiment: Survival rate of the nonspecific resistance against Pseudomonas aeruginosa infection after intraperitoneal administration in ten mice; assay type: functional; design: unit: surviving mice (of 10)
In short: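 Compound (12.5 mg/kg, single dose) given ip to myelosuppressed mice on day -1, then iv infection with P. aeruginosa (Δ12) on day 0 at an LD35 inoculum; 10 mice per group; survival counted after 4-day observation; LPS (S. abortus equi) ip control group.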

[1] = Compound was evaluated for lethal dose after intravenous administration; assay type: toxicity, organism-based; settings: mouse, in vivo
In short: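 Mice (C57BL/6, groups of six) given serial dilutions of compound iv via tail vein in pyrogen-free saline, with galactosamine 400 mg/kg ip given at the same time to sensitize to endotoxin; lethal toxicity recorded as LD50.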

Pseudomonas aeruginosa = experiment: Compound was evaluated for effective dose required for the nonspecific resistance against Pseudomonas aeruginosa after intraperitoneal administration; assay type: functional; settings: ip
In short: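 Myelosuppressed mice got the compound ip on day -1 and were infected iv with P. aeruginosa (Δ12) on day 0 at an LD35 inoculum. Survival was scored over 4 days. ED50 was calculated by Probit analysis with confidence limits. Disaccharides were tested as lysine salts.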

Structure (SMILES) | Survival rate (Mus musculus) | LD50 [1] | ED50 (Pseudomonas aeruginosa)
CCCCCCCCCCC[C@@H](O)CC(=O)NC1C(OCC2OC(CC(=O)O)C(NC(C)=O)C(OC(=O)C[C@H](O)CCCCCCCCCCC)C2O)OC(CO)C(O)C1OC(=O)C[C@H](O)CCCCCCCCCCC (stereo not given in full) | 7 | – | –
CCCCCCCCCCC[C@@H](O)CC(=O)N[C@H]1C(CC(=O)O)OC(CO)C(O)C1O (stereo not given in full) | 0 | – | –
CCCCCCCCCCCCCC(=O)O[C@H](CCCCCCCCCCC)CC(=O)OC1C(O)C(CO)OC(OP(=O)(O)O)C1NC(=O)C[C@H](O)CCCCCCCCCCC (stereo not given in full) | 9 | 0.3 mg/kg | 1.7 mg/kg
CCCCCCCCCCC[C@@H](O)CC(=O)NC1C(CC(=O)O)OC(COC2OC(CO)C(O)C(OC(=O)C[C@H](O)CCCCCCCCCCC)C2NC(=O)C[C@H](O)CCCCCCCCCCC)C(O)C1OC(=O)C[C@H](O)CCCCCCCCCCC (stereo not given in full) | 10 | ~5.2 mg/kg | 1.5 mg/kg
CCCCCCCCCCCCCC(=O)O[C@H](CCCCCCCCCCC)CC(=O)O[C@H]1[C@H](O)[C@H](CO)O[C@H](CC(=O)O)[C@@H]1NC(=O)C[C@H](O)CCCCCCCCCCC (stereo in doubt; 17b) | 9 | 0.2 mg/kg | 1.8 mg/kg
CCCCCCCCCCCCCC(=O)O[C@H](CCCCCCCCCCC)CC(=O)O[C@H]1[C@H](O)[C@H](CO)O[C@@H](CC(=O)O)[C@@H]1NC(=O)C[C@H](O)CCCCCCCCCCC | 2 | – | –
CCCCCCCCCCC[C@@H](O)CC(=O)N[C@H]1C(CC(=O)O)OC(CO)C(O)C1OC(=O)C[C@H](O)CCCCCCCCCCC (stereo not given in full) | 4 | – | –
CCCCCCCCCCC[C@@H](O)CC(=O)NC1C(CC(=O)O)OC(CO)C(OC(=O)C[C@H](O)CCCCCCCCCCC)C1OC(=O)C[C@H](O)CCCCCCCCCCC (stereo not given in full) | 10 | 1 mg/kg | 1.1 mg/kg
CCCCCCCCCCC[C@@H](O)CC(=O)OC1C(O)C(CO)OC(CC(=O)O)[C@@H]1NC(C)=O (stereo not given in full) | 1 | – | –
CCCCCCCCCCC[C@@H](O)CC(=O)NC1C(OP(=O)(O)O)OC(CO)C(OC(=O)C[C@H](O)CCCCCCCCCCC)C1OC(=O)C[C@H](O)CCCCCCCCCCC (stereo not given in full) | 10 | 0.8 mg/kg | 1.1 mg/kg
CCCCCCCCCCC[C@@H](O)CC(=O)NC1C(OCC2OC(OP(=O)(O)O)C(NC(=O)C[C@H](O)CCCCCCCCCCC)C(OC(=O)C[C@H](O)CCCCCCCCCCC)C2O)OC(CO)C(O)C1OC(=O)C[C@H](O)CCCCCCCCCCC (stereo not given in full) | 8 | 3.5 mg/kg | 3.4 mg/kg
CCCCCCCCCCCCCC(=O)O[C@H](CCCCCCCCCCC)CC(=O)O[C@H]1[C@H](O)[C@H](CO)O[C@H](CC(=O)O)[C@@H]1NC(=O)C[C@H](O)CCCCCCCCCCC (stereo in doubt; 13a) | 4 | – | –
CCCCCCCCCCC[C@@H](O)CC(=O)NC1C(OP(=O)(O)O)OC(CO)C(O)C1OC(=O)C[C@H](O)CCCCCCCCCCC (stereo not given in full) | 0 | – | –
